Three compounds from PubChem BioAssay AID602154 (Broad Institute, 2011) can be followed below.

The test concerns the target Scavenger receptor class B member 1 (Mus musculus) (UniProt Q61009). Briefly: reversibility of SR-BI HDL uptake inhibition, late-stage follow-up, mechanism study for SR-BI HDL uptake inhibitor project, ldlA[mSR-BI] CHO cells, fluorescence (AID 602154). The following applies: DiI-HDL uptake after washout. In short, it runs like this:
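Material: ldlA[mSR-BI] CHO cells, LDL-receptor-deficient, overexpressing mouse SR-BI. Technique: bottom-read DiI fluorescence, excitation 550 nm, emission 595 nm. Times: 2 h compound, 4 h washout, 3 h DiI-HDL. Buffer or medium: BSA (fatty acid-free) and HEPES uptake buffer.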

Active and inactive are the calls of the source.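 The calls were made as follows: active = compounds reducing DiI-HDL uptake fluorescence after washout, with fitted AC50 at most twice the top tested dose; inconclusive = flat partial inhibition of 30 to 70% or a poor fit; inactive = the rest.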 A value given as a limit tells only on which side of the number the result lay.

Sequence of Scavenger receptor class B member 1 (Mus musculus) (Q61009 whole entry, looked up): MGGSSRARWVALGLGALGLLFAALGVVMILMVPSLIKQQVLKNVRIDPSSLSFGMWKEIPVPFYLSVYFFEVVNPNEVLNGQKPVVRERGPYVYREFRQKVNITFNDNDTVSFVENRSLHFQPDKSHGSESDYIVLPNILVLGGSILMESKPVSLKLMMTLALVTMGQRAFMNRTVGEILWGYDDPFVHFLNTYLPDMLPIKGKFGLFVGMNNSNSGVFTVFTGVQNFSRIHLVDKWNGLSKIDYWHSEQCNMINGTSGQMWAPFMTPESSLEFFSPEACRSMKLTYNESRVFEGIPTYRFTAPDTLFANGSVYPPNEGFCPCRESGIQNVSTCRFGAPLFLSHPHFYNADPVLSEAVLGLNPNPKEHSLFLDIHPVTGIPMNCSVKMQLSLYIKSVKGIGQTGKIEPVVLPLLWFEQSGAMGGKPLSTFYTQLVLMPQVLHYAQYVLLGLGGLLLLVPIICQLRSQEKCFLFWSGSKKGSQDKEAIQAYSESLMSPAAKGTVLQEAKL

The term AC50 denotes the concentration giving half of the maximal activity seen. `C[C@H](C(=O)NC1CCCC1)N(C(=O)Cn1nnc(-c2ccc3c(c2)OCO3)n1)C1CCCCC1`: the AC50 was > 70000 nM (inactive).
Regarding `CCCCCCC1CCC/C1=N\NC(N)=S` (stereo not drawn), the AC50 was 0.598 nM.
With `COCC(=O)N1CCc2cc(-c3csc(NC(=O)c4cc(OC)cc(OC)c4)n3)ccc21`, the AC50 is 860 nM.
